Source: PubChem BioAssay
MrgX1 antag – blocks BAM8-22 activation of human MrgX1 receptor; Q96LB2; MRGX1-HEK293 calcium flux, Fluo-4, BAM8-22 antagonism; hits give low values; B-score at 10 µM; 310,000 compounds, 1.3% hits; AID 588676;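 active = calcium-response B-score plate-corrected more than 3 library SD below zero, starting fluorescence within 5 deviations, no agonist response on first addition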;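 also: peak minus trough fluorescence over baseline after final BAM8-22 challenge near maximal dose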
Target sequence (Q96LB2 whole entry, looked up): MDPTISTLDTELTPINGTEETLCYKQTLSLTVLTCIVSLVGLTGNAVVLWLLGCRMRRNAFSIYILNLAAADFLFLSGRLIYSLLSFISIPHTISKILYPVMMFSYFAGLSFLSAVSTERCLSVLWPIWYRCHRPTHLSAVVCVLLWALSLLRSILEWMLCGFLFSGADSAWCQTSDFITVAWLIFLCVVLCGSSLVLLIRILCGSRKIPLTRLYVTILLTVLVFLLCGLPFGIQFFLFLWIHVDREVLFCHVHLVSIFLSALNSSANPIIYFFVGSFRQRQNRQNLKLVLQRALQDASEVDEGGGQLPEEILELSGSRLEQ
MrgX1 agonist – activates human MrgX1 receptor signaling; Q96LB2; MrgX1-HEK293 cells, Fluo-4 calcium fluorescence, agonist mode; hits give high values; B-score at 10 µM; 310,000 compounds, 0.44% hits; AID 588627;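 active = calcium response B-score plate-corrected fluorescence ratio at least 3 library SD, with starting fluorescence B-score inside 5 SD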
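Test system: HEK293 cells stably expressing human MrgX1 receptor; Input: fifteen thousand cells per well; Dosing: compound delivered in addition one of three; Schedule: overnight seeding, then 1 h dark dye loading; Technique: Fluo-4 NW calcium fluorescence; Measure: B-scored fluorescence response ratio; Controls: positive and negative controls per plate.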
RGS4 inh – inhibitors of human RGS4. B-score at 10 µM. 310,000 compounds, 0.45% hits. AID 463165. P49798. HEK293 M3R/RGS4 inducible, Fluo-4 calcium flux; hits give high values; triggered by carbachol at its EC20;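 active = B-score, a plate-corrected calcium signal, over three deviations above library mean, with baseline fluorescence within five deviations of library mean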;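 also: RGS4 expression induced by doxycycline in cells with stable M3 receptor; B-score is computed from the integrated fluorescence ratio over baseline after carbachol; higher B-score means a larger calcium signal and so more RGS4 inhibition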
Target sequence (P49798 whole entry, looked up): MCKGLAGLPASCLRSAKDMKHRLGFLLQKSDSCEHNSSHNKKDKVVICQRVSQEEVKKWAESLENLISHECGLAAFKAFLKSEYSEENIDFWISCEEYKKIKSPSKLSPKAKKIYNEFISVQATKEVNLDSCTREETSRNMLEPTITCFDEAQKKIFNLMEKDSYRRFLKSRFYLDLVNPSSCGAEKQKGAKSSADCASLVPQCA
RGS4 act – potentiators or activators of RGS4; B-score at 10 µM; HEK293 M3R/inducible RGS4, carbachol calcium flux Fluo4; hits give low values; 310,000 compounds, 0.92% hits;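 active = B-score of the integrated calcium signal more than 4 SD below the library mean, with starting fluorescence not abnormally high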;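 also: negative B-score means reduced calcium response which marks RGS4 activation or potentiation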
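test system = M3R-expressing HEK293 line, RGS4 induced by doxycycline | probe or stimulus = carbachol at ECmax as muscarinic agonist stimulus | timing = dye loading 30 min 37 °C, buffer rest 30 min RT | signal = calcium dye Fluo4 fluorescence | evaluation = B score from integrated fluorescence ratio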
MrgX1 PAM – allosterically activates human MrgX1 receptor signaling; Q96LB2; MrgX1-HEK293, Fluo-4 calcium flux, FDSS; hits give high values; 310,000 compounds, 0.63% hits; B-score at 10 µM;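 active = plate-corrected calcium response at least 3 library SD above typical, normal starting fluorescence, not activating the receptor alone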;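 also: compound read alongside a low EC10 to EC30 dose of BAM8-22 agonist; peak minus trough fluorescence over baseline measured at the second addition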
Active calls of the source: *; i = inactive; nt = not tested or not shown. The list is not random: actives were taken first. Their share in the collection is about 3.5%.

SMILES	MrgX1 antag	MrgX1 agonist	RGS4 inh	RGS4 act	MrgX1 PAM
CCSCCc1nnc(NC(=O)Nc2cccc(C(F)(F)F)c2)s1	i	i	i	i	i
CCOC(=O)c1ccccc1OCc1cc(/C=N/NC(=O)c2cccnc2)ccc1OC	i	i	i	-7.91*	i
CCC[n+]1c(C)sc2c(OC)ccc(OC)c21	-5.5*	i	i	i	i
CCOC(=O)[C@@H]1[C@H]2COc3ccc(Br)cc3[C@H]2N2C(=O)N(c3ccc(F)cc3)C(=O)[C@@]12C	i	i	i	i	i
CC1(C)CC(=O)C(C2C3=C(CC(C)(C)CC3=O)Oc3c(Br)cc(Br)cc32)=C(O)C1 (configuration not stated)	i	52.2*	i	i	i
Fc1cccc(-c2cc3nc4c(c(N5CCOCC5)n3n2)CCCC4)c1	i	i	i	i	i
COc1ccc(C2NC(=O)NC(C)=C2[N+](=O)[O-])cc1 (configuration not stated)	i	i	i	i	i
O=C(CSc1nnc(C2COc3ccccc3O2)o1)N1CCN(c2ccccc2)CC1 (configuration not stated)	i	i	i	i	i
COc1ccc(OC)c(S(=O)(=O)N2CCC3(CC2)OCCN3S(=O)(=O)c2cccs2)c1	i	i	i	-7.54*	i
COc1ccccc1C(C#N)N1N=C(C)CC1c1ccccc1 (configuration not stated)	i	28*	i	i	i
CCCCOc1ccc(C(=O)NCC(=O)NC(C)CCc2ccccc2)cc1 (configuration not stated)	i	i	i	i	i
COc1ccc(OC)c(/C=N/NC(=O)c2ccc(N(C)S(=O)(=O)c3ccccc3)cc2)c1	i	i	i	i	7.05*
Cc1c(NC(=O)C2CCCN(S(=O)(=O)c3cnc[nH]3)C2)c(=O)n(-c2ccccc2)n1C (configuration not stated)	-7.27*	i	i	i	i
CS(=O)(=O)C1=NSC2=NC(=O)/C(=C\c3ccc(OC(=O)c4ccco4)cc3)C(=N)N21	i	i	i	i	24.9*
O=C(NCCOc1ccccc1F)C1CCC(=O)N(CC2CCCCC2)C1 (configuration not stated)	nt	nt	i	i	nt
COc1ccc(N2CC(C(=O)N/N=C/c3cccs3)CC2=O)cc1 (configuration not stated)	-6.06*	i	i	i	i
COC(=O)c1ccc(NC(=S)NCCc2cccc(C)c2)cc1	i	i	i	i	i
CC1(C)CC(=O)C(C(c2ccco2)C2C(=O)CC(C)(C)CC2=O)C(=O)C1	-6.82*	i	i	i	i
Cc1ccccc1N=C1SC(CC(=O)Nc2ccc3ccccc3c2)C(=O)N1Cc1ccccn1 (configuration not stated)	-9.74*	i	i	i	i
CCNc1ccc(Br)cc(C(=O)/C=C/c2c(Cl)cccc2Cl)c1=O	-4.57*	i	i	i	i
O=C(NCCN1C(=O)S/C(=C\c2ccccc2F)C1=O)C1CCN(S(=O)(=O)c2cccs2)CC1	-8.86*	i	i	i	i
O=c1c2ccccc2sn1-c1ccc(S(=O)(=O)N2CCCC2)cc1	i	i	i	i	i
O=c1oc2c3c4c(cc2s1)CCCN4CCC3	i	i	i	i	i
CCc1sc(N2C(=O)C3C4CCC(C4=C(C)C)C3C2=O)nc1-c1ccccc1 (configuration not stated)	i	i	i	-7.46*	i
Cc1ccccc1CN1C(=O)C(C)S/C1=N/N=C/c1ccco1 (configuration not stated)	i	i	i	i	13.4*
SMILES	MrgX1 antag	MrgX1 agonist	RGS4 inh	RGS4 act	MrgX1 PAM
Cc1nc2nc(C)c(NS(=O)(=O)c3ccc(C4CCCCC4)cc3)c(=O)n2[nH]1	i	i	i	i	i
COc1ccc(C(CNC(=O)C(=O)Nc2ccc3c(c2)OCO3)N2CCN(C)CC2)cc1 (configuration not stated)	-6.15*	i	i	i	i
CCOc1ccc(CSC(=N)N)cc1[N+](=O)[O-]	i	45.6*	i	i	i
O=C(NCCc1ccccc1)c1ccc2nc(-c3ccco3)c(-c3ccco3)nc2c1	-7.87*	i	i	i	i
Cc1ccc(C)n1-c1ccc(C(=O)N/N=C/c2ccncc2)cc1	i	i	i	i	10*
O=C(Cc1c(F)cccc1Cl)N/N=C/c1cccnc1	i	i	i	i	i
COc1ccc(-c2c[n+](CC(=O)OC3CC(C)CCC3C(C)C)c3n2CCC3)cc1 (configuration not stated)	-4.85*	i	i	-6.97*	i
Cc1noc(NS(=O)(=O)c2ccc(N/C=C\C(=O)c3cccs3)cc2)c1C	i	i	i	i	i
COc1ccc(CN2C(=O)c3cccnc3C2=O)cc1S(=O)(=O)N(C)Cc1ccco1	i	i	i	i	i
Cc1ccc(CNc2ccc3c(c2)OCO3)cc1	i	28.8*	i	i	i
NC(=O)C(CC(=O)O)NC(=O)[C@@H]1CCOc2c(I)cc([N+](=O)[O-])cc2C(=O)N[C@@H](CCC(=O)O)C(=O)N[C@@H](CO)C(=O)N1 (some centres not stated)	-6.08*	i	nt	nt	i
C/C(CC(=O)Nc1ccc(C)c(Cl)c1)=N\NC(=O)c1cccc(O)c1	i	i	i	i	i
O=c1c(-c2ccc3c(c2)OCCO3)coc2cc(O)cc(O)c12	i	i	i	i	i
CC(=O)Nc1ccccc1C(=O)N1CC(C)OC(C)C1 (configuration not stated)	i	i	i	i	i
COC(=O)CCCCCCCCCCN1CCCCC1	i	i	i	-9.2*	i
Cc1c(C(C)(C)O)[nH]c2ccc(C(F)(F)F)cc12	i	i	i	i	i
CCCCn1c(N)c(N(CC(C)C)C(=O)CCS(=O)(=O)c2ccc(C)cc2)c(=O)[nH]c1=O	i	i	i	i	i
Cc1ccc(S(=O)(=O)N2[C@@H](c3ccc(Cl)cc3)C(C(=O)O)=CC[C@H]2c2cccc(Cl)c2)cc1	i	30.2*	nt	nt	i
N/C(=N\OC(=O)c1ccc(Cl)c(Cl)c1)c1cccc(CSc2ccccn2)c1	i	i	i	-7.46*	i
COc1ccc(C2C(C#N)=C(C)NC3=C2C(=O)c2ccccc23)cc1 (configuration not stated)	i	i	i	-7.39*	i
COc1cccc(Oc2cn[nH]c2-c2ccc(OCC(=O)NN)cc2O)c1	i	i	i	i	i
COc1cc(/C=C2/C(=O)NN(c3ccc(Cl)cc3)C2=O)cc(OC)c1O	i	44.2*	i	i	i
O=C1c2ccccc2CSc2c(O)cccc21	i	i	i	i	i
CCCc1ccc(/C=C2\C(=O)c3ccccc3C(O)=C2C(=O)OCC)cc1	-7*	i	i	i	i
CN(C)c1ccc(C(=O)OCC(=O)NCC2CCCO2)cc1 (configuration not stated)	i	i	i	i	i
